pKi: −log10 of the molar value.
Experiments:
[1] = target: Mu-type opioid receptor (Cavia porcellus) (UniProt P97266); assay: Agonist activity against guinea pig ileum Opioid receptor mu 1; format: functional, tissue-based
In short: (§1)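 Agonist activity in MVD or GPI preparations; ligands that were not full agonists tested at 1 µM, activity expressed as percent of maximal response.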

[2] = target: Kappa-type opioid receptor (Mus musculus, UniProt P33534); assay: Binding affinity against Opioid receptor kappa 1 binding in ICR mouse brain membranes using the radioligand [3H]U-69593; format: cell membranes, Membrane
In short: (§2)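 Competition binding on ICR mouse brain membranes using selective radioligands: [3H]naltrindole (δ), [3H]DAMGO (μ), [3H]U69593 (κ). Ki reported as mean ± SEM of at least three determinations.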

[3] = target: Delta-type opioid receptor (Mus musculus) (UniProt P32300); assay: Activity against Opioid receptor delta 1 on electrically stimulated mouse vas deferens using DADLE as agonist; format: functional, tissue-based
In short: (§3)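 Antagonist test in electrically stimulated smooth muscle, DADLE in MVD, morphine or ethylketazocine in GPI: ligand (100 nM) preincubated with the preparation 15 min before agonist testing. IC50 ratio = agonist IC50 with test compound / control IC50 in same preparation; Ke = [antagonist]/(IC50 ratio − 1).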

[4] = target: Delta-type opioid receptor (Mus musculus, UniProt P32300); assay: Binding affinity against Opioid receptor delta 1 receptor binding in ICR mouse brain membranes using the radioligand [3H]naltrindole; format: cell membranes, Membrane; in short: as §2
Mu-type opioid receptor = Mu-type opioid receptor (Mus musculus, UniProt P42866); assay: Binding affinity against Opioid receptor mu 1 binding in ICR mouse brain membranes using the radioligand [3H][Ala2,Glyol5]enkephalin; format: cell membranes, Membrane; in short: as §2
[5] = target: Kappa-type opioid receptor (Homo sapiens) (UniProt P41145); assay: Selectivity ratio measured as the delta IC50 to that of kappa IC50 values.; format: functional
[6] = target: Delta-type opioid receptor (Homo sapiens) (UniProt P41143); assay: Selectivity ratio measured as the kappa Ki to that of delta Ki values.
In short: (§4)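 Ki selectivity ratio = Ki at κ or μ (ICR mouse brain membranes, [3H]U69593 or [3H]DAMGO) divided by Ki at δ ([3H]naltrindole competition).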

[7] = target: Delta-type opioid receptor (Homo sapiens) (UniProt P41143); assay: Selectivity ratio measured as the mu Ki to that of delta Ki values.; in short: as §4
[8] = target: Mu-type opioid receptor (Homo sapiens) (UniProt P35372); assay: Selectivity ratio measured as the delta IC50 to that of mu IC50 values.; format: functional
[9] = target: Delta-type opioid receptor (Mus musculus) (UniProt P32300); assay: Agonist activity in mouse vas deferens assay relative to DADLE; format: functional, tissue-based; in short: as §1
[10] = target: Kappa-type opioid receptor (Cavia porcellus) (UniProt P41144); assay: Agonist activity against guinea pig ileum kappa receptor relative to ethylketazocine; format: functional, tissue-based; in short: as §1
[11] = target: Kappa-type opioid receptor (Cavia porcellus) (UniProt P41144); assay: Activity against Opioid receptor kappa 1 on electrically stimulated guinea pig ileum using ethylketazocine as the standard agonist.; format: functional, tissue-based; in short: as §3
[12] = target: Mu-type opioid receptor (Cavia porcellus) (UniProt P97266); assay: Activity against mu receptor on electrically stimulated guinea pig ileum using morphine as the standard agonist (Opioid receptor mu 1); format: functional, tissue-based; in short: as §3
[13] = target: Mu-type opioid receptor (Cavia porcellus) (UniProt P97266); assay: Agonist guinea pig ileum (Opioid receptor mu 1); format: functional, tissue-based; in short: as §1
[14] = target: Mu-type opioid receptor (Cavia porcellus) (UniProt P97266); assay: Agonist guinea pig ileum; format: functional, tissue-based; in short: as §1

Mu-type opioid receptor, sequence (P42866 whole entry): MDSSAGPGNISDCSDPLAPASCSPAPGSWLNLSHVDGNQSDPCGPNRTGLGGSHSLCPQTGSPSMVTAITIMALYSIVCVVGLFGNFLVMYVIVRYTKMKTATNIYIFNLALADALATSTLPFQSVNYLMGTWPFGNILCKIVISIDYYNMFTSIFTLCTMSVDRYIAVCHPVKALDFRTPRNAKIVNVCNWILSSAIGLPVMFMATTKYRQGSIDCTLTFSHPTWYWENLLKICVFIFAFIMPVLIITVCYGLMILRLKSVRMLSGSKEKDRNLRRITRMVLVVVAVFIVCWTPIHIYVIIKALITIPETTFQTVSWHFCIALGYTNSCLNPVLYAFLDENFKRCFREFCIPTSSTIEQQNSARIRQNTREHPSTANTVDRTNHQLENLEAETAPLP
Kappa-type opioid receptor (Homo sapiens), sequence (P41145 whole entry): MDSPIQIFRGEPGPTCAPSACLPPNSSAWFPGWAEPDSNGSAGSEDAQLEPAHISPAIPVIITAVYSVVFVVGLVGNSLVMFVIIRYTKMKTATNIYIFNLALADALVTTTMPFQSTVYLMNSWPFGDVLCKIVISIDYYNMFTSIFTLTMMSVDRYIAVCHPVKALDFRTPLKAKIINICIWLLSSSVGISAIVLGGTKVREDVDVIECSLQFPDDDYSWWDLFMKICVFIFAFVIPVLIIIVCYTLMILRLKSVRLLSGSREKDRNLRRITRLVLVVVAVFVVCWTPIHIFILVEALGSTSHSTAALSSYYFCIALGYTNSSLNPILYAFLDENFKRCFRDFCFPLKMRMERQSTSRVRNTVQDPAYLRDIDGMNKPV
Delta-type opioid receptor, sequence (P32300 whole entry): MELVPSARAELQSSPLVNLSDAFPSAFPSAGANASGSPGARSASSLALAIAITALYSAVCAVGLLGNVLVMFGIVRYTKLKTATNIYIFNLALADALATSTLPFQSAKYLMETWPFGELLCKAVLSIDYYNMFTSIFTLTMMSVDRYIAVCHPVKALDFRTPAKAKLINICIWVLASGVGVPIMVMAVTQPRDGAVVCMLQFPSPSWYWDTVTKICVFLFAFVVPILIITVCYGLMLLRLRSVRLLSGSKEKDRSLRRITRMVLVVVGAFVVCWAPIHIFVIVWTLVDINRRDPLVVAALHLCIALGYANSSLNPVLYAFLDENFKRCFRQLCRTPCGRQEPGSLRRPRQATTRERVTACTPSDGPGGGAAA
Delta-type opioid receptor (Mus musculus), sequence (P32300 whole entry): as above
Mu-type opioid receptor (Cavia porcellus), sequence (P97266 whole entry): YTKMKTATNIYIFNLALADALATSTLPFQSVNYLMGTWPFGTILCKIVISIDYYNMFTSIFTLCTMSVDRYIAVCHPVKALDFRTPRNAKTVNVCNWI
Mu-type opioid receptor (Homo sapiens), sequence (P35372 whole entry): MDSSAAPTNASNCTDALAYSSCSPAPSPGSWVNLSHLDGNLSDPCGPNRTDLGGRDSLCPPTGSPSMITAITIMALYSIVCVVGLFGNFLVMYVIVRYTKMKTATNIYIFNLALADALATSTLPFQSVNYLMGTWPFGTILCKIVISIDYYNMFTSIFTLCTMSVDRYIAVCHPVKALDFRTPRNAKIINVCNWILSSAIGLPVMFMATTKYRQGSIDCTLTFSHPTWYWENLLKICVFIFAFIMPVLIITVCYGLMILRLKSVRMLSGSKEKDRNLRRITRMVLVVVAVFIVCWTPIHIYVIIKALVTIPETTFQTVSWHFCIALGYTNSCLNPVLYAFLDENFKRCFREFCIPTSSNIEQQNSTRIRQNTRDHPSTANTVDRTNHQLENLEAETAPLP
Kappa-type opioid receptor (Cavia porcellus), sequence (P41144 whole entry): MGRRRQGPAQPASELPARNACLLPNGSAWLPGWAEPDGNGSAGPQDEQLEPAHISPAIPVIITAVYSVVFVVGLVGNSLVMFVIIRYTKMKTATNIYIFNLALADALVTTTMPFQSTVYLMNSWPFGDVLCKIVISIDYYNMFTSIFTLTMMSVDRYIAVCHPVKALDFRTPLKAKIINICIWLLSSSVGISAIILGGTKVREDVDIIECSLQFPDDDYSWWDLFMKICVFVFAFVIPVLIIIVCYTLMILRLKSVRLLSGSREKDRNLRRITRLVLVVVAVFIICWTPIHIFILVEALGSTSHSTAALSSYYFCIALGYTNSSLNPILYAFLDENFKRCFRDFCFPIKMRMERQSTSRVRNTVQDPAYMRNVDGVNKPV
Delta-type opioid receptor (Homo sapiens), sequence (P41143 whole entry): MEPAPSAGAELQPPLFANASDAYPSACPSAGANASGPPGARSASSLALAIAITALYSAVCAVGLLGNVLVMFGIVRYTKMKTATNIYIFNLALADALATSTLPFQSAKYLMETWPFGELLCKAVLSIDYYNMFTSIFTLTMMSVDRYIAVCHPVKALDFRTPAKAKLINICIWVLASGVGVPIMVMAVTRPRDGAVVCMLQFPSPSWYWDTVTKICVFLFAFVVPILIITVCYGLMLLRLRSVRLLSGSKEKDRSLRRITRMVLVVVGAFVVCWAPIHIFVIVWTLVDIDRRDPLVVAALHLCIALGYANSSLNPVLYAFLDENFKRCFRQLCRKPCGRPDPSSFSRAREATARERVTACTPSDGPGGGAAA
Kappa-type opioid receptor, sequence (P33534 whole entry): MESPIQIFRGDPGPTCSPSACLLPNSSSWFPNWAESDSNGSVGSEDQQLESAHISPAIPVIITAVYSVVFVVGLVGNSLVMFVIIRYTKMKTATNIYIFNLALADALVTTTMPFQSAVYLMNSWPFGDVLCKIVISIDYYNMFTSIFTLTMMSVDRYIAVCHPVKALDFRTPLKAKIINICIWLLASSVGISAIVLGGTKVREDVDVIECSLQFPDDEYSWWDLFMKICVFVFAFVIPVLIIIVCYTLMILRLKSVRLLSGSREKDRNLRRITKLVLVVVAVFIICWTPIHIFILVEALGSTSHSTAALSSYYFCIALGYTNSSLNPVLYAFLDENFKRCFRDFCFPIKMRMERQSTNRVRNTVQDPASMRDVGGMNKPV

| SMILES | IC50 ratio [1] | pKi [2] | Ke [3] [nM] | pKi [4] | pKi (Mu-type opioid receptor) | Selectivity ratio [5] | Selectivity ratio [6] | Selectivity ratio [7] | Selectivity ratio [8] | IC50 ratio [9] | IC50 ratio [10] | Ke [11] [nM] | Ke [12] [nM] | IC50 ratio [13] | IC50 ratio [14] |
| --- | --- | --- | --- | --- | --- | --- | --- | --- | --- | --- | --- | --- | --- | --- | --- |
| Cc1[nH]c2c(c1Cc1ccccc1)C[C@@]1(O)C3Cc4ccc(O)c5c4C1(CCN3CC1CC1)[C@H]2O5 (stereo not given in full) | 1.3 | 7.39 | 2.1 | 9.46 | 7.55 | 50 | 117 | 80 | 50 | 50 | 1.3 | – | – | – | – |
| CCCCc1c(CC(C)C)[nH]c2c1C[C@@]1(O)C3Cc4ccc(O)c5c4C1(CCN3CC1CC1)[C@H]2O5 (stereo not given in full) | 0.76 | – | 11.4 | – | – | 10 | – | – | 10 | 9.8 | 0.99 | – | – | – | – |
| Cc1c(CC(C)C)[nH]c2c1C[C@@]1(O)C3Cc4ccc(O)c5c4C1(CCN3CC1CC1)[C@H]2O5 (stereo not given in full) | 380 | – | 3.3 | – | – | – | – | – | – | 32 | 380 | – | – | – | – |
| Oc1ccc2c3c1O[C@H]1c4[nH]c5ccccc5c4C[C@@]4(O)[C@@H](C2)N(CC2CC2)CC[C@]314 [NALTRINDOLE] | – | 6.45 | – | 10.40 | 8.21 | – | – | – | – | – | – | – | – | – | – |
| Oc1ccc2c3c1O[C@H]1c4[nH]ccc4C[C@@]4(O)C(C2)N(CC2CC2)CCC314 (stereo not given in full) | – | – | 3.2 | – | – | 0.17 | – | – | 0.03 | – | – | 3.2 | 0.65 | – | – |
| Cc1[nH]c2c(c1-c1ccccc1)C[C@@]1(O)C3Cc4ccc(O)c5c4C1(CCN3CC1CC1)[C@H]2O5 (stereo not given in full) | 0.9 | – | – | – | – | 1.6 | – | – | 1.6 | 1.6 | 0.98 | – | – | – | – |
| O=C1/C(=C/c2ccccc2)C[C@@]2(O)[C@H]3Cc4ccc(O)c5c4[C@@]2(CCN3CC2CC2)[C@H]1O5 | – | – | – | – | – | 18 | – | – | 2.7 | – | – | – | – | – | – |
| Cn1c2c(c3c1[C@@H]1Oc4c(O)ccc5c4C14CCN(CC1CC1)C(C5)[C@]4(O)C3)CCCC2 (stereo not given in full) | – | – | – | – | – | – | – | – | – | – | – | 254 | 158 | – | – |
| CCCCc1c(C)[nH]c2c1C[C@@]1(O)C3Cc4ccc(O)c5c4C1(CCN3CC1CC1)[C@H]2O5 (stereo not given in full) | 2.1 | 7.41 | 6.7 | 7.92 | 7.24 | 17 | 3.3 | 4.8 | 8 | 16.8 | 0.95 | – | – | – | – |
| CC(C)Cc1[nH]c2c(c1-c1ccccc1)C[C@@]1(O)C3Cc4ccc(O)c5c4C1(CCN3CC1CC1)[C@H]2O5 (stereo not given in full) | 4.1 | – | – | – | – | 0.2 | – | – | 0.2 | 0.76 | 1.3 | – | – | – | – |
| Oc1ccc2c3c1O[C@H]1c4[nH]c(-c5ccccc5)c(-c5ccccc5)c4C[C@@]4(O)C(C2)N(CC2CC2)CCC314 (stereo not given in full) | – | – | – | – | – | 1 | – | – | 1 | 1.4 | – | – | – | 1.2 | 1.1 |
| Oc1ccc2c3c1O[C@H]1c4[nH]cc(-c5ccccc5)c4C[C@@]4(O)C(C2)N(CC2CC2)CCC314 (stereo not given in full) | 2.3 | 7.35 | – | 8.57 | 7.68 | 0.7 | 16.7 | 7.8 | 0.7 | 1.5 | 2.1 | – | – | – | – |
| Cc1[nH]c2c(c1C)C[C@@]1(O)C3Cc4ccc(O)c5c4C1(CCN3CC1CC1)[C@H]2O5 (stereo not given in full) | 1.5 | 7.66 | 14.8 | 9.39 | 7.41 | 7 | 53.7 | 95 | 5 | 7.7 | 1.4 | – | – | – | – |

Source: ChEMBL document CHEMBL1130071, “Pyrrolomorphinans as delta opioid receptor antagonists. The role of steric hindrance in conferring selectivity” (J Med Chem, 1997)
